Test results published in ChEMBL document CHEMBL2040831, “Discovery of ((S)-5-(methoxymethyl)-7-(1-methyl-1H-indol-2-yl)-2-(trifluoromethyl)-4,7-dihydropyrazolo[1,5-a]pyrimidin-6-yl)((S)-2-(3-methylisoxazol-5-yl)pyrrolidin-1-yl)methanone as a potent and selective I(Kur) inhibitor” (J Med Chem, 2012).
Activity calls are given as the source filed them. No cut-off for these calls is given here.

Columns and labels:
[1] = target: T1, Potassium voltage-gated channel subfamily A member 5 (Homo sapiens, UniProt P22460); assay: Inhibition of human KV1.5 ion channel expressed in mouse L929 cells by whole cell patch clamp assay; assay type: cell-based
[2] = target: T1, Potassium voltage-gated channel subfamily A member 5; assay: Inhibition of human KV1.5 ion channel expressed in mouse L929 cells at 0.3 uM by whole cell patch clamp assay; assay type: cell-based
[3] = Drug degradation assessed as GSH adduct formation by fluorescence detection assay; assay type: physicochemical
Outline: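 Test article at 100 μM incubated 30 min at 37 °C with 2 mg/mL human liver microsomes in 0.1 M potassium phosphate buffer containing 2 mM NADPH and 2 mM dansyl glutathione. Quenched with 2 volumes of 5 mM dithiothreitol in methanol, vortexed and centrifuged. Supernatant analysed by HPLC with fluorescence detection (Ex 340 nm, Em 525 nm) to quantify GSH adducts.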

[4] = Oral bioavailability in rat at 26 umol/kg; assay type: ADME, organism-based; conditions: in vivo
[5] = tested on: Liver microsomes; assay: Metabolic stability in rat liver microsomes; assay type: ADME, Microsome
[6] = tested on: Oryctolagus cuniculus; assay: Antiatrial fibrillation activity in methoxamine-sensitised rabbit assessed as increase in atrial effective refractory period at 1 mg/kg, iv relative to control; assay type: functional, Cardiac atrium
[7] = Clearance in rat at 12 umol/kg, iv and 26 umol/kg, po; assay type: ADME, organism-based; conditions: in vivo
[8] = Oral bioavailability in dog at 5.2 umol/kg; assay type: ADME, organism-based, Canis lupus familiaris; conditions: in vivo
[9] = tested on: Liver microsomes; assay: Metabolic stability in human liver microsomes; assay type: ADME, Microsome
[10] = target: hERG (KCNH2) (Homo sapiens, UniProt Q12809); assay: Inhibition of human ERG expressed in HEK293 cells at 10 uM by patch clamp assay; assay type: cell-based; conditions: HEK293 cells expressing human ERG
[11] = Half life in rat at 12 umol/kg, iv and 26 umol/kg, po; assay type: ADME, organism-based; conditions: in vivo
[12] = tested on: Plasma; assay: Plasma concentration in methoxamine-sensitised rabbit AERP model at 3 mg/kg, iv; assay type: ADME, organism-based, Oryctolagus cuniculus; parameters: dose 3 mg/kg, route intravenous; conditions: in vivo
[13] = Volume of distribution at steady state in dog at 5.6 umol/kg, iv and 5.2 umol/kg, po; assay type: ADME, organism-based, Canis lupus familiaris; conditions: in vivo, read-out: Vdss
[14] = tested on: Plasma; assay: Plasma concentration in methoxamine-sensitised rabbit AERP model at 0.3 mg/kg, iv; assay type: ADME, organism-based, Oryctolagus cuniculus; parameters: dose 0.3 mg/kg, route intravenous; conditions: in vivo
[15] = Clearance in dog at 5.6 umol/kg, iv and 5.2 umol/kg, po; assay type: ADME, organism-based, Canis lupus familiaris; conditions: in vivo
[16] = tested on: Plasma; assay: Plasma concentration in methoxamine-sensitised rabbit AERP model at 10 mg/kg, iv; assay type: ADME, organism-based, Oryctolagus cuniculus; parameters: dose 10 mg/kg, route intravenous; conditions: in vivo
[17] = tested on: Oryctolagus cuniculus; assay: Antiatrial fibrillation activity in methoxamine-sensitised rabbit assessed as increase in atrial effective refractory period at 0.3 to 10 mg/kg, iv relative to control; assay type: functional, organism-based; conditions: Cardiac atrium
[18] = Volume of distribution at steady state in rat at 12 umol/kg, iv and 26 umol/kg, po; assay type: ADME, organism-based; conditions: in vivo, read-out: Vdss
[19] = Half life in dog at 5.6 umol/kg, iv and 5.2 umol/kg, po; assay type: ADME, organism-based, Canis lupus familiaris; conditions: in vivo
[20] = tested on: Oryctolagus cuniculus; assay: Proarrythmic activity in methoxamine-sensitized rabbit assessed as increase in ventricular effective refractory period at 0.3 to 10 mg/kg, iv relative to control; assay type: organism-based, Cardiac ventricle; parameters: dose 0.3-10 mg/kg, route intravenous; conditions: in vivo
[21] = tested on: Plasma; assay: Plasma concentration in methoxamine-sensitised rabbit AERP model at 1 mg/kg, iv; assay type: ADME, organism-based, Oryctolagus cuniculus; parameters: dose 1 mg/kg, route intravenous; conditions: in vivo
[22] = target: Voltage-gated inwardly rectifying potassium channel KCNH2 (Homo sapiens, UniProt Q12809); assay: Inhibition of human ERG expressed in HEK293 cells by patch clamp assay; assay type: cell-based
[23] = Inhibition of INa ion channel
[24] = Inhibition of ICAL ion channel at 10 uM
[25] = Inhibition of ICAL ion channel
[26] = Inhibition of INa ion channel at 10 uM
[27] = Volume of distribution at steady state in rat at 12 umol/kg, iv and 25.5 umol/kg, po; assay type: ADME, organism-based; conditions: in vivo, read-out: Vdss
[28] = target: T2, A-type voltage-gated potassium channel KCND3 (Homo sapiens, UniProt Q9UK17); assay: Inhibition of KV4.3 ion channel
T2 sequence (Q9UK17 whole entry): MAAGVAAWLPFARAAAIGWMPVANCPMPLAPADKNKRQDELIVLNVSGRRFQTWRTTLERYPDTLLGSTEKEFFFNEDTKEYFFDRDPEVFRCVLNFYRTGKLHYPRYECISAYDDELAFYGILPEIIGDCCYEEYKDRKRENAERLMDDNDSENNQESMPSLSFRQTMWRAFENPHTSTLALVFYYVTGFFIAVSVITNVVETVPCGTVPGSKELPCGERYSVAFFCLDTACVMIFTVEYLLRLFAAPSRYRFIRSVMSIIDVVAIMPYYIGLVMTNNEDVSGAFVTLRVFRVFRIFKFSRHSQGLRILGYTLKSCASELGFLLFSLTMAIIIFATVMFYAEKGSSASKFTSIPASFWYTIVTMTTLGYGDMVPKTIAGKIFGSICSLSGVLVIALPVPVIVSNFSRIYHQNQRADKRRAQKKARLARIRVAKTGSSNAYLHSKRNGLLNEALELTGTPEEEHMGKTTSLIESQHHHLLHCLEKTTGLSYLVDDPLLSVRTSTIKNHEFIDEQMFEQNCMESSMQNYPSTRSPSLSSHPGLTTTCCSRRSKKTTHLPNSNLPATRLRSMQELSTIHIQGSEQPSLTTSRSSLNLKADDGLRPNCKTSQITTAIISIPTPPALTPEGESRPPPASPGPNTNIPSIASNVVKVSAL

[29] = Half life in rat at 12 umol/kg, iv and 25.5 umol/kg, po; assay type: ADME, organism-based; conditions: in vivo
[30] = Volume of distribution at steady state in rabbit at 5.6 umol/kg, iv; assay type: ADME, organism-based, Oryctolagus cuniculus; conditions: in vivo, read-out: Vdss
[31] = Half life in rabbit at 5.6 umol/kg, iv; assay type: ADME, organism-based, Oryctolagus cuniculus; conditions: in vivo
[32] = Oral bioavailability in rat at 25.5 umol/kg; assay type: ADME, organism-based; conditions: in vivo
[33] = Clearance in rat at 12 umol/kg, iv and 25.5 umol/kg, po; assay type: ADME, organism-based; conditions: in vivo
[34] = Clearance in rabbit at 5.6 umol/kg, iv; assay type: ADME, organism-based, Oryctolagus cuniculus; conditions: in vivo

Sequence of hERG (KCNH2) (Q12809 whole entry): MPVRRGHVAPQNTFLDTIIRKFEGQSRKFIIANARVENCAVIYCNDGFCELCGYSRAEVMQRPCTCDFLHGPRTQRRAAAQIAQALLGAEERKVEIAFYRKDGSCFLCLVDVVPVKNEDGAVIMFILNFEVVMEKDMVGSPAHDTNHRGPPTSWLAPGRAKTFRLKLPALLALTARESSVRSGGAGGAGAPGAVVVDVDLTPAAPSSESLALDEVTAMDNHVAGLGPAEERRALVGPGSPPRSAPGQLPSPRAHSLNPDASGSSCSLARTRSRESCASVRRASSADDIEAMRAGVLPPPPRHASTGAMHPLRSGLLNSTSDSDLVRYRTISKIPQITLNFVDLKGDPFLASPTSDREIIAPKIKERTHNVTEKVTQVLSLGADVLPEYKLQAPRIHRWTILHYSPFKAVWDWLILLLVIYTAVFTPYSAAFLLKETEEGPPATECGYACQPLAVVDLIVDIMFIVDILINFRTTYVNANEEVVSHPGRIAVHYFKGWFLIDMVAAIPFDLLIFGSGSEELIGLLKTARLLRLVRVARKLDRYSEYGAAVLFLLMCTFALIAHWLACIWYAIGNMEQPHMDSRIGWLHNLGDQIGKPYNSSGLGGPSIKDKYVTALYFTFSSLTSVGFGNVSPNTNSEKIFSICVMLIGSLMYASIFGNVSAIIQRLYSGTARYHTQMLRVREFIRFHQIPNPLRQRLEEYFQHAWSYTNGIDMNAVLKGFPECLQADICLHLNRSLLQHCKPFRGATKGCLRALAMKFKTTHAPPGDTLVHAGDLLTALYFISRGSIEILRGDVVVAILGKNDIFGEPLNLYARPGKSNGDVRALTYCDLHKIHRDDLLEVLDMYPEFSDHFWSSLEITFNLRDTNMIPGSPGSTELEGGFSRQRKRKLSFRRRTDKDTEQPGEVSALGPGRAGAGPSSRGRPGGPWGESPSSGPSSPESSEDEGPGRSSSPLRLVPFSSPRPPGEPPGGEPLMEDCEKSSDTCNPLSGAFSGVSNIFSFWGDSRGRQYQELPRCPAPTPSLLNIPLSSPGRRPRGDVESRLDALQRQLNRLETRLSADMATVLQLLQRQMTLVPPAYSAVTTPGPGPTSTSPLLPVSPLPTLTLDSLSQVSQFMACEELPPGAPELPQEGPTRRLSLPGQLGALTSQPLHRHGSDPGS
T1 sequence (P22460 whole entry): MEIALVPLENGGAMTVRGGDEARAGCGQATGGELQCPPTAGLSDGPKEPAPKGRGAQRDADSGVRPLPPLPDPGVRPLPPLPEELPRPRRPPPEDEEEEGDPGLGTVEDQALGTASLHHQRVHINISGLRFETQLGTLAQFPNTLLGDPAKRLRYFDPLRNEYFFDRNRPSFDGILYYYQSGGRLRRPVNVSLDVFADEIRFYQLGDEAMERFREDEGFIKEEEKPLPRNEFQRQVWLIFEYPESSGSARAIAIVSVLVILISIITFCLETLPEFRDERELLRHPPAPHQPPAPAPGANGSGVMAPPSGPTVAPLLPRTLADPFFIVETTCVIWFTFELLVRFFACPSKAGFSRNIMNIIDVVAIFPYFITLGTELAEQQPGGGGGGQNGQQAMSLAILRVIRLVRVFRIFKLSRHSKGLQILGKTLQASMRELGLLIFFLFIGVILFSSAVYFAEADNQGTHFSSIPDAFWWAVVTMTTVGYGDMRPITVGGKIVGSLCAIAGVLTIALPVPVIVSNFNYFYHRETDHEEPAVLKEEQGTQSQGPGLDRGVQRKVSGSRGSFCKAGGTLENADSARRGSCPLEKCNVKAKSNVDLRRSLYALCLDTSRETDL
Sequence of Voltage-gated inwardly rectifying potassium channel KCNH2 (Q12809 whole entry): as the sequence (Q12809 whole entry) above

Structure (SMILES): CC1=C(C(=O)N2CCC[C@H]2c2cc(C)no2)[C@@H](c2nc3ccccc3s2)n2nc(C(F)(F)F)cc2N1
- IC50 [1]: 281 nM

Structure (SMILES): CC1=C(C(=O)N2CCN(c3ccc(F)cc3)CC2)C(c2ccc(Cl)c(Cl)c2)n2nc(C(F)(F)F)cc2N1 (racemic)
- IC50 [1]: 419 nM

Structure (SMILES): CC1=C(C(=O)N2CCN(c3ccc(F)cc3)CC2)C(c2ccc(Cl)c(Cl)c2)n2ncc(Cl)c2N1 (racemic)
- inhibition [2]: 24%
- GSH adduct formation [3]: 4%

Structure (SMILES): CC1=C(C(=O)N2CCC[C@H]2c2cc(C)no2)[C@@H](c2ccc(Cl)c(Cl)c2)n2nc(C(F)(F)F)cc2N1
- bioavailability [4]: 68%
- Stability [5]: Stable
- Activity [6]: 20%
- clearance [7]: 27 mL/min/kg
- bioavailability [8]: 53%
- Stability [9]: Stable
- inhibition at 10 µM [10]: 47%
- half-life [11]: 1 h
- concentration [12]: 6700 nM
- Vd [13]: 1.7 L/kg
- concentration [14]: 700 nM
- clearance [15]: 11 mL/min/kg
- concentration [16]: 17300 nM
- Activity [17]: Active
- Vd [18]: 3 L/kg
- half-life [19]: 1.8 h
- Activity [20]: Non-toxic
- concentration [21]: 1700 nM
- GSH adduct formation [3]: < 1%
- IC50 [1]: 101 nM

Structure (SMILES): CC1=C(C(=O)N2CCC[C@H]2c2ccc(F)cc2)[C@@H](c2ccc(Cl)c(Cl)c2)n2nc(C(F)(F)F)cc2N1
- inhibition [2]: 37%

Structure (SMILES): COCC1=C(C(=O)N2CCC[C@H]2c2cc(C)no2)[C@@H](c2ccc(Cl)c(Cl)c2)n2nccc2N1
- inhibition at 10 µM [10]: 14%
- IC50 [1]: 70 nM

Structure (SMILES): CC1=C(C(=O)N2CCN(c3ccc(F)cc3)CC2)C(c2ccc(Cl)c(Cl)c2)n2nc(Cl)cc2N1 (racemic)
- IC50 [1]: 209 nM

Structure (SMILES): CC1=C(C(=O)N2CCC[C@H]2c2cc(C)no2)[C@@H](c2cc3ccccc3n2C)n2nc(C(F)(F)F)cc2N1
- inhibition at 10 µM [10]: 19%
- IC50 [1]: 72 nM

Structure (SMILES): COCC1=C(C(=O)N2CCC[C@H]2c2cc(C)no2)[C@@H](c2cc3ccccc3n2C)n2nc(C(F)(F)F)cc2N1
- IC50 [22]: > 10000 nM
- IC50 [23]: > 10000 nM
- inhibition [24]: 37%
- IC50 [25]: > 10000 nM
- inhibition [26]: 10%
- bioavailability [8]: 31%
- Vd [27]: 1.9 L/kg
- IC50 [28]: 5800 nM
- inhibition at 10 µM [10]: 14%
- half-life [29]: 2.5 h
- concentration [12]: 2100 nM
- Vd [13]: 3.7 L/kg
- concentration [14]: 300 nM
- clearance [15]: 29 mL/min/kg
- Vd [30]: 5 L/kg
- half-life [31]: 2 h
- concentration [16]: 13400 nM
- bioavailability [32]: 61%
- half-life [19]: 1.8 h
- Activity [20]: Non-toxic
- concentration [21]: 700 nM
- clearance [33]: 12 mL/min/kg
- IC50 [1]: 150 nM
- clearance [34]: 47 mL/min/kg

Structure (SMILES): CC1=C(C(=O)N2CCC[C@H]2c2ccc(F)cc2)[C@@H](c2ccc(Cl)c(Cl)c2)n2ncc(C)c2N1
- inhibition [2]: 45%
- GSH adduct formation [3]: < 1%

Structure (SMILES): CC1=C(C(=O)N2CCC[C@H]2c2cc(C)no2)[C@@H](c2nc3ccccc3n2C)n2nc(C(F)(F)F)cc2N1
- inhibition [2]: 36%

Structure (SMILES): CC1=C(C(=O)N2CCC[C@H]2c2cc(C)no2)[C@@H](c2ccc(Cl)c(Cl)c2)n2nc(C)cc2N1
- Stability [5]: Unstable
- Stability [9]: Unstable
- inhibition at 10 µM [10]: 13%
- GSH adduct formation [3]: < 1%
- IC50 [1]: 165 nM

Structure (SMILES): CC1=C(C(=O)N2CCC[C@H]2c2cc(C)no2)[C@@H](c2ccc(Cl)c(Cl)c2)n2nc(C3CC3)cc2N1
- IC50 [1]: 227 nM

Structure (SMILES): CC1=C(C(=O)N2CCN(c3ccc(F)cc3)CC2)[C@@H](c2ccc(Cl)c(Cl)c2)n2nccc2N1
- inhibition at 10 µM [10]: 42%

Structure (SMILES): CC1=C(C(=O)N2CCC[C@H]2c2cc(C)no2)[C@@H](c2ccc(Cl)c(Cl)c2)n2nccc2N1
- inhibition at 10 µM [10]: 41%
- GSH adduct formation [3]: 21%
- IC50 [1]: 83 nM

Structure (SMILES): CC1=C(C(=O)N2CCN(c3ccc(F)cc3)CC2)C(c2ccc(Cl)c(Cl)c2)n2nc(C)cc2N1 (racemic)
- Stability [5]: Unstable
- Stability [9]: Unstable
- inhibition at 10 µM [10]: 60%
- GSH adduct formation [3]: < 1%
- IC50 [1]: 124 nM

Structure (SMILES): CC1=C(C(=O)N2CCN(c3ccccc3)CC2)C(c2ccc(Cl)c(Cl)c2)n2nc(C)cc2N1 (racemic)
- inhibition at 10 µM [10]: 29%
- IC50 [1]: 149 nM

Structure (SMILES): CC1=C(C(=O)N2CCC[C@H]2c2ccc(F)cc2)[C@@H](c2ccc(Cl)c(Cl)c2)n2nccc2N1 [BMS-394136]
- inhibition at 10 µM [10]: 30%
- GSH adduct formation [3]: 33%

Structure (SMILES): CC1=C(C(=O)N2CCC[C@H]2c2ccc(F)cc2)[C@@H](c2ccc(Cl)c(Cl)c2)n2nc(C)cc2N1
- Stability [5]: Unstable
- Stability [9]: Unstable
- inhibition at 10 µM [10]: 10%
- GSH adduct formation [3]: 5%
- IC50 [1]: 100 nM
